The text below walks through data of ChEMBL document CHEMBL1127787, “1,2,3-Triazole-[2',5'-bis-O-(tert-butyldimethylsilyl)-beta-D- ribofuranosyl]-3'-spiro-5"-(4"-amino-1",2"-oxathiole 2",2"-dioxide) (TSAO) analogues: synthesis and anti-HIV-1 activity” (J Med Chem, 1994).

Assay [1] has as its system MT4. Nature of the assay: Tested for the ratio between CC50 (MT-4) to EC50 (MT-4). It is filed as functional, Homo sapiens.
Assay [2] relates to MT4. In words: Tested for the cytotoxic concentration required to reduce the number of viable mock infected MT-4 cells. It is filed as functional. Conditions: Homo sapiens. Summed up:
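Mock-infected MT-4 cells (5 × 10^5/mL) in RPMI-1640 with 10% FCS were exposed to compound dilutions (100 to 0.006 µg/mL). Viable cells were counted by trypan blue at day 5; about 150-200 cells were counted in controls. CC50 is the concentration that reduces viable cell number by 50%.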

Assay [3] has as its system MT4. Nature of the assay: Tested for the inhibitory activity of HIV-2 infected MT-4 cells. It counts as functional, cell-based. The following applies: Homo sapiens. Summed up: (§1)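 MT-4 cells (5 × 10^5/mL) grown in RPMI-1640 with 10% FCS, 2 mM L-glutamine and 0.075% NaHCO3. Infected with HIV-1 or HIV-2 at 100 CCID50/mL and mixed with compound dilutions (100 to 0.006 µg/mL). After 5 days viable cells were counted by trypan blue staining. EC50 is the concentration that reduces viable-cell loss in infected cultures by 50%.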

For assay [4], the system named is CCRF-CEM. Nature of the assay: Tested for the inhibitory activity of virus induced giant cell formation in HIV-2 infected CEM cells. It counts as functional, cell-based. Conditions: Homo sapiens.
Assay [5] relates to CCRF-CEM. Nature of the assay: Tested for the inhibitory activity of virus induced giant cell formation in HIV-1 infected CEM cells. It counts as functional, cell-based. The following applies: Homo sapiens.
Assay [6] relates to MT4. In words: Tested for the inhibitory activity of HIV-1 infected MT-4 cells. It is filed as functional, cell-based. Conditions: Homo sapiens. The method in brief: as §1

By CC50 is commonly meant the concentration at which the toxic effect on the cells reaches its halfway point. The low end stands for greater toxicity to the cells, the high end for lower toxicity to the cells. Broadly, the EC50 is the concentration needed to bring the measured effect to its halfway point.

On to `Cc1cn([C@H]2C[C@H](N=[N+]=[N-])[C@@H](CO)O2)c(=O)[nH]c1=O` [ZIDOVUDINE], for which the Ratio with MT4 [1] is 3000. For the same compound, in the assay on MT4 [2], the CC50 worked out at 6 µM.
Turning to `CC(=O)c1cnnn1[C@@H]1O[C@H](CO[Si](C)(C)C(C)(C)C)[C@@]2(OS(=O)(=O)C=C2N)[C@H]1O[Si](C)(C)C(C)(C)C`, the EC50 is greater than 35 µM in the assay on MT4 [3], greater than 70 µM in the assay with CCRF-CEM [4], 1.1 µM in the assay with CCRF-CEM [5] and 2.3 µM in the assay on MT4 [6]. In addition, in the assay on MT4 [1], the Ratio is 30. The CC50 in the assay with MT4 [2] is 69 µM.
As to `CCCc1cnnn1[C@@H]1O[C@H](CO[Si](C)(C)C(C)(C)C)[C@@]2(OS(=O)(=O)C=C2N)[C@H]1O[Si](C)(C)C(C)(C)C`, the EC50 is greater than 350 µM in the assay with MT4 [3], greater than 35 µM in the assay on CCRF-CEM [4], 3.9 µM in the assay with CCRF-CEM [5] and 3.13 µM in the assay with MT4 [6]. In the assay with MT4 [1], the Ratio is recorded as greater than 56. In the assay with MT4 [2], this compound yielded a CC50 greater than 175 µM.
In the case of `CCOC(OCC)c1cn([C@@H]2O[C@H](CO[Si](C)(C)C(C)(C)C)[C@@]3(OS(=O)(=O)C=C3N)[C@H]2O[Si](C)(C)C(C)(C)C)nn1`, the half-maximal effective concentration (EC50) was greater than 150 µM in the assay on MT4 [3], greater than 150 µM in the assay on CCRF-CEM [4], greater than 150 µM in the assay on CCRF-CEM [5] and 73 µM with MT4 [6]. The Ratio in the assay with MT4 [1] is reported as greater than 2.1. Moreover, in the assay with MT4 [2], the CC50 is greater than 150 µM.
Regarding `CNC(=O)c1cn([C@@H]2O[C@H](CO[Si](C)(C)C(C)(C)C)[C@@]3(OS(=O)(=O)C=C3N)[C@H]2O[Si](C)(C)C(C)(C)C)nn1`, the half-maximal effective concentration (EC50) is greater than 7 µM in the assay with MT4 [3], greater than 7 µM with CCRF-CEM [4], 1.2 µM in the assay on CCRF-CEM [5] and 0.41 µM in the assay on MT4 [6]. In the assay with MT4 [1], the Ratio was 28.8. Also, in the assay with MT4 [2], the half-maximal cytotoxic concentration (CC50) turned out to be 12 µM.
`CCOC(=O)c1nnn([C@@H]2O[C@H](CO[Si](C)(C)C(C)(C)C)[C@@]3(OS(=O)(=O)C=C3N)[C@H]2O[Si](C)(C)C(C)(C)C)c1C(=O)OCC`: the EC50 in the assay on MT4 [3] is greater than 30 µM; in the assay with CCRF-CEM [4], greater than 60 µM; in the assay on CCRF-CEM [5], 1.6 µM; in the assay with MT4 [6], 3.8 µM. Besides, the Ratio in the assay on MT4 [1] is given as 14.5. In the assay on MT4 [2], this compound returned a CC50 of 55 µM.
In the case of `COC(=O)c1cn([C@@H]2O[C@H](CO[Si](C)(C)C(C)(C)C)[C@@]3(OS(=O)(=O)C=C3N)[C@H]2O[Si](C)(C)C(C)(C)C)nn1`, the 50% effective concentration (EC50) in the assay with MT4 [3] was greater than 150 µM; in the assay with CCRF-CEM [4], greater than 40 µM; with CCRF-CEM [5] it was 0.18 µM; in the assay with MT4 [6], 0.6 µM. The Ratio result in the assay with MT4 [1] was “>=249”. In the assay on MT4 [2], this compound had a CC50 of no less than 150 µM.
Consider `COCc1cnnn1[C@@H]1O[C@H](CO[Si](C)(C)C(C)(C)C)[C@@]2(OS(=O)(=O)C=C2N)[C@H]1O[Si](C)(C)C(C)(C)C`, for which the half-maximal effective concentration (EC50) in the assay with MT4 [3] is greater than 7 µM; in the assay with CCRF-CEM [4], greater than 14 µM; in the assay with CCRF-CEM [5], 0.9 µM; in the assay with MT4 [6], 2.4 µM. Also, the Ratio in the assay on MT4 [1] was found to be 11. In the assay on MT4 [2], this compound had a cytotoxic concentration (CC50) of 28 µM.
As for `CCOC(=O)c1cnnn1[C@@H]1O[C@H](CO[Si](C)(C)C(C)(C)C)[C@@]2(OS(=O)(=O)C=C2N)[C@H]1O[Si](C)(C)C(C)(C)C`, the EC50 with MT4 [3] was greater than 165 µM; in the assay on CCRF-CEM [4], greater than 165 µM; in the assay on CCRF-CEM [5], 1.3 µM; with MT4 [6] it was 3.2 µM. In the assay with MT4 [1], the Ratio was greater than 51. The compound further yielded a cytotoxic concentration (CC50) in the assay with MT4 [2] greater than 165 µM.
Turning to `CC(=O)c1cn([C@@H]2O[C@H](CO[Si](C)(C)C(C)(C)C)[C@@]3(OS(=O)(=O)C=C3N)[C@H]2O[Si](C)(C)C(C)(C)C)nn1`, the EC50 in the assay on MT4 [3] is greater than 7 µM; in the assay on CCRF-CEM [4], greater than 35 µM; in the assay on CCRF-CEM [5], 1.1 µM; in the assay with MT4 [6], 1.5 µM. In addition, the Ratio in the assay on MT4 [1] was 8.6. In the assay with MT4 [2], the midpoint of cytotoxicity, the CC50, lay at 13 µM.
Take `Cc1cn([C@@H]2O[C@H](CO[Si](C)(C)C(C)(C)C)C3(OS(=O)(=O)C=C3N)[C@H]2O[Si](C)(C)C(C)(C)C)c(=O)[nH]c1=O` (stereo not given in full): the 50% effective concentration (EC50) was greater than 20 µM in the assay with MT4 [3], greater than 20 µM in the assay with CCRF-CEM [4] and 0.06 µM in the assay with CCRF-CEM [5]. Further, in the assay on MT4 [2], the CC50 was found to be 14 µM.
